From ChEMBL document CHEMBL1133976, “Orally bioavailable, indole-based nonpeptide GnRH receptor antagonists with high potency and functional activity” (Bioorg Med Chem Lett, 2001)

Assays:
[1] = biological target: T1, Gonadotropin-releasing hormone receptor (Homo sapiens, UniProt P30968); experiment: In vitro functional antagonism via inhibition of GnRH-stimulated phosphatidylinositol (PI) hydrolysis in cloned Chinese hamster ovary (CHO) cells stably expressing the human GnRH receptor.; format: cell-based
T1 sequence (P30968 whole entry): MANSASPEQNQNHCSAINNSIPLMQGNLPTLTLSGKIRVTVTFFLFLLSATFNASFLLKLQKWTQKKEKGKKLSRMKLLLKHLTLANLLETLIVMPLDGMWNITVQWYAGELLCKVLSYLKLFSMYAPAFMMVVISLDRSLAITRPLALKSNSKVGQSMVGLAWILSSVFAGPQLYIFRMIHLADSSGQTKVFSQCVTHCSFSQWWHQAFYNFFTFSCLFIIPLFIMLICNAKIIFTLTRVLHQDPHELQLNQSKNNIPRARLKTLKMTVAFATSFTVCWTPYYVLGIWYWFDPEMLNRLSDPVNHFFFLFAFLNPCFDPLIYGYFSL
Summary of the method: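 Functional antagonism read as inhibition of GnRH-stimulated phosphatidylinositol hydrolysis in cloned CHO cells stably expressing human GnRH receptor; IC50 reported in nM.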

[2] = biological target: T1, Gonadotropin-releasing hormone receptor; experiment: Binding inhibition towards human pituitary gonadotropin-releasing hormone receptor using [125I]buserelin.
Summary of the method: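 Competition binding against the agonist radioligand [125I]buserelin at human pituitary GnRH receptor, run in the presence of 0.1% BSA; IC50 reported in nM.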

[3] = Oral bioavailability in rat; format: ADME, organism-based; conditions: in vivo
[4] = Oral bioavailability in dog; format: ADME, organism-based, Canis lupus familiaris; conditions: in vivo
[5] = Oral bioavailability in Rhesus monkey; format: ADME, organism-based, Macaca mulatta; conditions: in vivo

SMILES | IC50 [1] | IC50 [2] | bioavailability [3] | bioavailability [4] | bioavailability [5]
Cc1cc(C)cc(-c2[nH]c3ccc(C(C)(C)C(=O)N4CC5CCC4CC5)cc3c2[C@H](C)CNCCc2ccc(=O)n(C)c2)c1 | 1.4 nM | 0.2 nM |  |  | 
Cc1cc(C)cc(-c2[nH]c3ccc(C(C)(C)C(=O)N4CCC5(CC4)OCCO5)cc3c2[C@H](C)CNCCCCc2ccncc2)c1 | 66 nM | 0.6 nM |  |  | 
Cc1cc(C)cc(-c2[nH]c3ccc(C(C)(C)C(=O)N4CC5CCC4CC5)cc3c2[C@H](C)CNCCCCc2ccncc2)c1 | 2.8 nM | 1 nM | 14% | 7% | 
Cc1cc(C)cc(-c2[nH]c3ccc(C(C)(C)C(=O)N4CCN(C(=O)OC(C)(C)C)CC4)cc3c2[C@H](C)CNCCCCc2ccncc2)c1 | 220 nM | 6.1 nM |  |  | 
COCn1cc(CCNC[C@@H](C)c2c(-c3cc(C)cc(C)c3)[nH]c3ccc(C(C)(C)C(=O)N4CC5CCC4CC5)cc23)ccc1=O | 3.9 nM | 0.4 nM |  |  | 
CCS(=O)(=O)N1CCN(C(=O)C(C)(C)c2ccc3[nH]c(-c4cc(C)cc(C)c4)c([C@H](C)CNCCCCc4ccncc4)c3c2)CC1 | 124 nM | 4.4 nM |  |  | 
Cc1cc(C)cc(-c2[nH]c3ccc(C(C)(C)C(=O)N4C5CCCCC5C5CCCCC54)cc3c2[C@H](C)CNCCCCc2ccncc2)c1 (some centres undefined) | 31 nM | 21 nM |  |  | 
Cc1cc(C)cc(-c2[nH]c3ccc(C(C)(C)C(=O)N4CC5CCC4CC5)cc3c2[C@H](C)CNCCc2cccn(C)c2=O)c1 | 82 nM | 5.3 nM |  |  | 
Cc1cc(C)cc(-c2[nH]c3ccc(C(C)(C)C(=O)N4CCC(C)(C)CC4)cc3c2[C@H](C)CNCCCCc2ccncc2)c1 | 39 nM | 1.3 nM |  |  | 
Cc1cc(C)cc(-c2[nH]c3ccc(C(C)(C)C(=O)N4CC5CCC4CC5)cc3c2[C@H](C)CNCCc2ccncc2)c1 | 7.2 nM | 0.6 nM | 8% | 25% | 21%
COc1ccc(CCNC[C@@H](C)c2c(-c3cc(C)cc(C)c3)[nH]c3ccc(C(C)(C)C(=O)N4CC5CCC4CC5)cc23)cn1 | 11 nM | 1 nM |  |  | 
Cc1cc(C)cc(-c2[nH]c3ccc(C(C)(C)C(=O)N4C[C@H]5CC[C@@H]4C5)cc3c2[C@H](C)CNCCCCc2ccncc2)c1 | 4 nM | 1 nM |  |  | 
Cc1cc(C)cc(-c2[nH]c3ccc(C(C)(C)C(=O)N4C[C@@H]5CC[C@H]4C5)cc3c2[C@H](C)CNCCCCc2ccncc2)c1 | 8.7 nM | 0.4 nM |  |  | 
Cc1cc(C)cc(-c2[nH]c3ccc(C(C)(C)C(=O)N4CC5CCC(CC5)C4)cc3c2[C@H](C)CNCCCCc2ccncc2)c1 | 13 nM | 2.1 nM |  |  | 
Cc1cc(C)cc(-c2[nH]c3ccc(C(C)(C)C(=O)N(CC(C)C)CC(C)C)cc3c2[C@H](C)CNCCCCc2ccncc2)c1 | 14 nM | 5.6 nM |  |  | 
Cc1cc(C)cc(-c2[nH]c3ccc(C(C)(C)C(=O)N4C[C@H]5CC[C@@H]4C5)cc3c2[C@H](C)CNCCc2ccncc2)c1 | 1.9 nM | 1.2 nM |  | 8.5% | 
Cc1cc(C)cc(-c2[nH]c3ccc(C(C)(C)C(=O)N4C5CCC4CC5)cc3c2[C@H](C)CNCCCCc2ccncc2)c1 | 5.7 nM | 0.7 nM |  |  | 
Cc1cc(C)cc(-c2[nH]c3ccc(C(C)(C)C(=O)N4CCC5(CCCC5)CC4)cc3c2[C@H](C)CNCCCCc2ccncc2)c1 | 93 nM | 2.7 nM |  |  | 
Cc1cc(C)cc(-c2[nH]c3ccc(C(C)(C)C(=O)N4CC5CCC4CC5)cc3c2[C@H](C)CNCCc2cccnc2)c1 | 2.6 nM | 0.6 nM |  | 12% | 
Cc1cc(C)cc(-c2[nH]c3ccc(C(C)(C)C(=O)N4C5CCC4CC5)cc3c2CCNCCCCc2ccncc2)c1 |  | 1.4 nM |  |  | 
Cc1cc(C)cc(-c2[nH]c3ccc(C(C)(C)C(=O)N4C[C@H]5CCCC[C@H]5C4)cc3c2[C@H](C)CNCCCCc2ccncc2)c1 | 66 nM | 1.4 nM |  |  | 
Cc1cc(C)cc(-c2[nH]c3ccc(C(C)(C)C(=O)N4CC5CCC4CC5)cc3c2[C@H](C)CNCCC2CCC(=O)N(C)C2)c1 (some centres undefined) | 8.2 nM | 0.4 nM |  |  | 
Cc1cc(C)cc(-c2[nH]c3ccc(C(C)(C)C(=O)N4C5CCCC4CC5)cc3c2[C@H](C)CNCCCCc2ccncc2)c1 | 8.8 nM | 0.8 nM |  |  | 
Cc1cc(C)cc(-c2[nH]c3ccc(C(C)(C)C(=O)N4CC5CCC4CC5)cc3c2[C@H](C)CNCCc2cc(C)c(=O)n(C)c2)c1 | 4 nM | 0.6 nM |  | 35% | 4%
Cc1cc(C)cc(-c2[nH]c3ccc(C(C)(C)C(=O)N4CC5CCC4CC5)cc3c2[C@H](C)CNCCc2ccc(O)nc2)c1 | 1 nM | 0.3 nM |  |  | 
Cc1cc(C)cc(-c2[nH]c3ccc(C(C)(C)C(=O)N4CC5(C)CC4CC(C)(C)C5)cc3c2[C@H](C)CNCCCCc2ccncc2)c1 (some centres undefined) | 6.4 nM | 4.8 nM |  |  | 
Cc1cc(C)cc(-c2[nH]c3ccc(C(C)(C)C(=O)N4CC5CCCC4C5)cc3c2[C@H](C)CNCCCCc2ccncc2)c1 (some centres undefined) | 6.8 nM | 4.8 nM |  |  | 
Cc1cc(C)cc(-c2[nH]c3ccc(C(C)(C)C(=O)N4CC(C)(C)C4)cc3c2[C@H](C)CNCCCCc2ccncc2)c1 | 21 nM | 0.7 nM |  |  | 
Cc1cc(C)cc(-c2[nH]c3ccc(C(C)(C)C(=O)N4C5CCC4CC5)cc3c2[C@H](C)CNCCc2ccncc2)c1 | 7 nM | 0.8 nM | 23% | 14% | 6.4%
